From ChEMBL document CHEMBL1914434, “Synthesis, computational studies and preliminary pharmacological evaluation of 2-[4-(aryl substituted) piperazin-1-yl] N, N-diphenylacetamides as potential antipsychotics” (Eur J Med Chem, 2011)

Key:
Mus musculus [1] = species on record: Mus musculus; assay: Toxicity in albino mouse assessed as induction of catalepsy measured at 30 mins intervals until 240 mins; assay type: organism-based; settings: in vivo
Method in brief: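 Test drug given i.p. to albino mice (n = 6) in place of haloperidol reference (1.0 mg/kg i.p.). Bar test: time (s) holding forelimbs extended on 4 cm high, 1.0 cm diameter wooden bar, cut-off 1100 s, read at 30 min intervals to 120 min and at 240 min. Run 10.00–16.00 h, quiet room, 23–25 °C. ED50 (mg/kg, i.p.).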

Mus musculus [2] = assay: Antipsychotic activity in ip dosed Swiss albino mouse assessed as inhibition of apomorphine-induced mesh climbing response administered 10 mins prior to apomorphine challenge measured at 5 mins intervals for up to 20 mins after 10 mins post dose; assay type: functional
Method in brief: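 Groups of six mice given test compound, saline (control) or clozapine i.p.; apomorphine 2.5 mg/kg i.p. 10 min later. Mesh climbing scored (0 = no paws on cage) at 5 min intervals for 20 min from 10 min post-apomorphine, maximum total score 20. Mean ± SEM; ED50 (mg/kg, i.p.); Kruskal-Wallis or one-way ANOVA vs control.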

Mus musculus [3] = assay: Antipsychotic activity in ip dosed Swiss albino mouse assessed as inhibition of 5-hydoxytryptophan-induced head twitches behavior administered 30 mins prior to 5-hydoxytryptophan challenge measured at 10 mins intervals for 30 mins after 20 mins post dose; assay type: functional
Method in brief: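 Mice (n = 6/group) pretreated with pargyline 75 mg/kg i.p. to slow 5-HTP breakdown; test compound given i.p. 30 min later, then 5-HTP 50 mg/kg i.p. after a further 30 min. Head twitches scored at 10 min intervals for 30 min from 20 min post-5-HTP. Data as mean ± SEM total score; ED50 (mg/kg, i.p.); Kruskal-Wallis or one-way ANOVA vs control.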

O=C(CN1CCN(c2ccc(F)cc2)CC1)N(c1ccccc1)c1ccccc1
ED50 (Mus musculus [1]): > 40 mg/kg
ED50 (Mus musculus [2]): 13.4 mg/kg
ED50 (Mus musculus [3]): 20 mg/kg

O=C(CN1CCN(c2ccccc2)CC1)N(c1ccccc1)c1ccccc1
ED50 (Mus musculus [1]): 50 mg/kg
ED50 (Mus musculus [2]): 20.5 mg/kg
ED50 (Mus musculus [3]): 27 mg/kg

Cc1ccc(N2CCN(CC(=O)N(c3ccccc3)c3ccccc3)CC2)cc1
ED50 (Mus musculus [1]): > 40 mg/kg
ED50 (Mus musculus [2]): > 20 mg/kg
ED50 (Mus musculus [3]): 31.2 mg/kg

COc1cccc(N2CCN(CC(=O)N(c3ccccc3)c3ccccc3)CC2)c1
ED50 (Mus musculus [1]): 55.4 mg/kg
ED50 (Mus musculus [2]): 10 mg/kg
ED50 (Mus musculus [3]): 15.5 mg/kg

O=C(CN1CCN(c2ccc(Cl)c(Cl)c2)CC1)N(c1ccccc1)c1ccccc1
ED50 (Mus musculus [1]): 45 mg/kg
ED50 (Mus musculus [2]): 24 mg/kg
ED50 (Mus musculus [3]): > 20 mg/kg

Cc1cccc(N2CCN(CC(=O)N(c3ccccc3)c3ccccc3)CC2)c1C
ED50 (Mus musculus [1]): > 40 mg/kg
ED50 (Mus musculus [2]): 28.5 mg/kg
ED50 (Mus musculus [3]): > 30 mg/kg

O=C(CN1CCN(c2cccc(Cl)c2)CC1)N(c1ccccc1)c1ccccc1
ED50 (Mus musculus [1]): 48.4 mg/kg
ED50 (Mus musculus [2]): 16.5 mg/kg
ED50 (Mus musculus [3]): 18 mg/kg

COc1ccccc1N1CCN(CC(=O)N(c2ccccc2)c2ccccc2)CC1
ED50 (Mus musculus [1]): 50.4 mg/kg
ED50 (Mus musculus [2]): 8.2 mg/kg
ED50 (Mus musculus [3]): 12.7 mg/kg

O=C(CN1CCN(c2ccc([N+](=O)[O-])cc2)CC1)N(c1ccccc1)c1ccccc1
ED50 (Mus musculus [1]): > 40 mg/kg
ED50 (Mus musculus [2]): 30 mg/kg
ED50 (Mus musculus [3]): > 40 mg/kg

O=C(CN1CCN(c2cccc(C(F)(F)F)c2)CC1)N(c1ccccc1)c1ccccc1
ED50 (Mus musculus [1]): 48 mg/kg
ED50 (Mus musculus [2]): 21.3 mg/kg
ED50 (Mus musculus [3]): 30 mg/kg

CN1CCN(C2=Nc3cc(Cl)ccc3Nc3ccccc32)CC1 [CLOZAPINE]
ED50 (Mus musculus [2]): 8.7 mg/kg
ED50 (Mus musculus [3]): 2.8 mg/kg
